{"source": "paper PMC5362268", "about": "(Cell, 2017)", "key": {"[1]": {"test": "Microsomal stability assay", "format": "in vitro ADME", "conditions": "human, over 120 minutes", "method_in_brief": "(§1)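 Liver microsomes incubated in 100 mM phosphate buffer, pH 7.4, supplemented with an NADPH-regenerating system (solutions A and B).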"}, "[2]": {"tested_on": "BRAF^V600E-CAAX-expressing MEF cells", "test": "Viability assay in mouse embryo fibroblasts", "format": "cell-based"}, "KRAS^G12D-GppNHp": {"target": "KRAS^G12D-GppNHp (Homo sapiens, UniProt P01116, G12D)", "test": "Isothermal titration calorimetry", "format": "binding", "method_in_brief": "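Test compound in the cell at 200 µM (1.25% DMSO); protein in the syringe at 2.0 mM, DMSO-matched. Run at 25 °C: 19 × 2 µl injections, 180 s apart; reference power 5 µcal/sec.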"}, "[3]": {"test": "Pharmacokinetic analysis in mice", "format": "in vivo, mouse", "conditions": "20 mg/kg, plasma", "method_in_brief": "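Plasma flash-frozen in liquid nitrogen, stored at −80 °C, and assayed by UPLC-MS-MS. Plasma from six untreated mice used for calibration and matrix correction. AUCINF calculated from t = 0 to infinity using calculated half-life and last measured concentration.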"}, "[4]": {"tested_on": "HT-1080 cells (NRAS^Q61K)", "test": "Lethality with PI3K and BRAF overexpression", "format": "cell-based, human", "conditions": "24 h, 6-well format", "method_in_brief": "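HT-1080 cells were retrovirally transduced using Phoenix-AMPHO supernatant, 0.45 µm filtered and added twice 4 h apart. After 48 h they were re-seeded under puromycin (2 μg/mL) for 6 d, and expression was checked by qPCR. Cells at 100,000/well in 6-well plates were treated 24 h, trypsinized, and viability read by Trypan blue exclusion (Vi-Cell).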"}, "[5]": {"tested_on": "MDA-MB-231 cell line (KRAS^G13D)", "test": "Multicellular tumor spheroids", "format": "cell-based, human", "conditions": "low-adherence plates, 72 h"}, "K mouse weights on study": {"test": "K mouse weights on study", "format": "in vivo", "conditions": "individual mice"}, "[6]": {"test": "KC mouse weights on study", "format": "in vivo", "conditions": "individual mice"}, "NRAS^wt": {"target": "NRAS^wt (Homo sapiens, UniProt P01111)", "sequence (P01111 whole entry)": "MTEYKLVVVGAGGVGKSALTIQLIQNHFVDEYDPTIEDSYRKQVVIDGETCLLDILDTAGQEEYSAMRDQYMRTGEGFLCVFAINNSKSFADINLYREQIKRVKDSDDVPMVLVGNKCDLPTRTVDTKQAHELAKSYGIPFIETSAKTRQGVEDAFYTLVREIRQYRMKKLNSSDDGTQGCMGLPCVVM", "test": "MST with RAS GTPases", "format": "binding", "conditions": "selectivity panel, GppNHp-loaded"}, "[7]": {"tested_on": "T-ALL cells with mutant NRAS (G13V and G13D)", "test": "Viability of primary T-ALL patient samples", "format": "cell-based", "conditions": "Homo sapiens, 72 h", "method_in_brief": "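Primary T-ALL lymphoblasts, 250,000 per well in 24-well plates, in triplicate. Treated with DMSO vehicle or test compound across 1 to 5 μM for 72 h. Viability by flow-based kit with counting beads, gating out GFP+ stromal cells and PI+ dead cells and particles.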"}, "[8]": {"tested_on": "PDTALL22 patient T-ALL xenograft", "test": "Patient-derived xenograft study", "format": "in vivo, mouse", "conditions": "30 mg/kg IP", "method_in_brief": "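Retrovirally transduced luciferase-expressing T-ALL cells were expanded in primary recipients, harvested from spleen and injected into secondary recipients. These were randomised into two groups of 5 with equal luciferase load. Dosing: vehicle or 30 mg/kg IP in 5% DMSO in HBSS pH 4 on days 0, 1, 4, 5, 7, 8. Imaging on days 0, 4 and 8; sacrifice on day 8 for spleen weight and human CD45+ cells.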"}, "MDA-MB-231 xenograft": {"tested_on": "MDA-MB-231 xenograft", "test": "Xenograft therapeutic study in mice", "format": "in vivo, mouse", "conditions": "180 mg/kg orally, 10 doses, 15 days of treatment, nude mice", "method_in_brief": "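Eight-week-old female nude mice received 7 million MDA-MB-231 cells subcutaneously. After 3 d they were randomised at ~58 mm³ tumours. Dosing was oral, 180 mg/kg (12 mg/mL, 10% DMSO, pH 4) or vehicle, 10 doses over 14 d. Tumours measured by caliper every 2 d; volume = 0.523 × length × width².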"}, "[9]": {"test": "Microsomal stability assay", "format": "in vitro ADME", "conditions": "mouse, over 120 minutes", "method_in_brief": "as §1"}, "HRAS^wt": {"target": "HRAS^wt (Homo sapiens, UniProt P01112)", "sequence (P01112 whole entry)": "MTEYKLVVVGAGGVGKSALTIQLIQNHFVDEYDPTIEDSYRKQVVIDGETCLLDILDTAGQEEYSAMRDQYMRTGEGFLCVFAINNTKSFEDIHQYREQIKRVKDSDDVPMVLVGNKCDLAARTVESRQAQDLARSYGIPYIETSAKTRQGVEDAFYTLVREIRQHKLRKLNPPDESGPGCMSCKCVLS", "test": "MST with RAS GTPases", "format": "binding", "conditions": "selectivity panel, GppNHp-loaded"}, "[10]": {"tested_on": "pERK and pAKT in HT-1080 cells (NRAS^Q61K)", "test": "Western blots of RAS signaling", "format": "cell-based, human", "method_in_brief": "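Cells seeded 16 h before use in DMEM with 10% or 2% FBS plus P/S. Compound added in serum-free DMEM or DMEM 2% FBS for the indicated times. Lysis in HEPES pH 7.4 buffer with phosphatase and protease inhibitors; SDS-PAGE, PVDF transfer, Li-COR blocking, primary antibodies (1:1000) overnight at 4 °C.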"}, "[11]": {"tested_on": "Kras^lox/lox, Hras^−/−, Nras^−/− RERTn^ert/ert MEFs", "test": "Viability assay in mouse embryo fibroblasts", "format": "cell-based", "conditions": "Fibroblast, 48 h, read-out: IC50 (lethality)", "method_in_brief": "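Cells trypsinised and seeded at 1,000/well in 384-well plates unless otherwise specified. After 16 h, 8- or 16-point dilution series (from 10 mM DMSO stocks) transferred at 1:5. At 48 h, Alamar blue added to 10% final; fluorescence read after 6 h (ex 535, em 590 nm). Triplicates; 37 °C, 5% CO2.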"}, "[12]": {"tested_on": "pAKT (S473), pERK1/2 and cleaved caspase-3 in KP^f/fC pancreatic tumors", "test": "KP^f/fC mouse pharmacodynamic study", "format": "in vivo", "conditions": "post- vs pre-treatment tumor samples"}, "KRAS^G12D I36N": {"target": "KRAS^G12D I36N (Homo sapiens, UniProt P01116, G12D/I36N)", "test": "MST, I36N point mutant", "format": "binding", "conditions": "compared with KRAS^G12D"}, "wild-type mice": {"tested_on": "wild-type mice", "test": "Toxicity and body weight in wild-type mice", "format": "in vivo, mouse", "conditions": "individual mice"}, "RRAS2": {"target": "RRAS2 (Homo sapiens, UniProt P62070)", "sequence (P62070 whole entry)": "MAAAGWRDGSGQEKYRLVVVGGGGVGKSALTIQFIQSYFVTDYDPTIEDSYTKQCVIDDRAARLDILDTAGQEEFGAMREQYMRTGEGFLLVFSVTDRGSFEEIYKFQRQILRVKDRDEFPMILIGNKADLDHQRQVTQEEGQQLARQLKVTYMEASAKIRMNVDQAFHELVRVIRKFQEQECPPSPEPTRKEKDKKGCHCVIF", "test": "MST with RAS GTPases", "format": "binding", "conditions": "selectivity panel, GppNHp-loaded"}}, "note": "Several values for one entry are separate records, joined by “and”; a condition that tells them apart may be missing. Equal values may be shown once."}
{"compound": "NC1(C(=O)NCCCn2cc(-c3ccc(OC(F)(F)F)cc3)c3cc(CN4CCN(Cc5c(Cl)cccc5Cl)CC4)ccc32)CCNCC1", "note": "[compound 3144, 4-amino-N-(3-(5-((4-(2,6-dichlorobenzyl)piperazin-1-yl)methyl)-3-(4-(trifluoromethoxy)phenyl)-1H-indol-1-yl)propyl)piperidine-4-carboxamide]", "values": [{"measurement": "stability in liver microsomes", "setting": "[1]", "result": "relatively stable"}, {"measurement": "concentrations showing lethality", "setting": "[2]; BRAF^V600E-CAAX-expressing MEFs", "result": "≥ 20", "unit": "µM"}, {"measurement": "sensitivity after Kras excision and BRAF^V600E-CAAX introduction", "setting": "[2]; compared with Kras^lox/lox MEFs", "result": "resistance"}, {"measurement": "Kd", "setting": "KRAS^G12D-GppNHp", "result": "17.8 ± 4.5", "unit": "µM"}, {"measurement": "Tlast", "setting": "[3]; IP, male C57BL/6 mice", "result": 12, "unit": "h"}, {"measurement": "Tlast", "setting": "[3]; IV, male C57BL/6 mice", "result": 12, "unit": "h"}, {"measurement": "HL_Lambda_z", "setting": "[3]; PO, male C57BL/6 mice", "result": ">12", "unit": "h"}, {"measurement": "Tlast", "setting": "[3]; PO, male C57BL/6 mice", "result": 12, "unit": "h"}, {"measurement": "AUC(0-inf)", "setting": "[3]; male, C57BL/6, mouse, po", "result": 5650, "unit": "ng·h/mL"}, {"measurement": "lethality upon overexpression of activated alleles of PI3K and/or BRAF", "setting": "[4]", "result": "reduced"}, {"measurement": "spheroid size", "setting": "[5]", "result": "decreased in size in a dose-dependent manner"}, {"measurement": "K mouse weights", "setting": "K mouse weights on study; day 1 on study", "result": "19.1 and 14.5 and 22.9 and 26.1 and 18.5"}, {"measurement": "K mouse weights", "setting": "K mouse weights on study; day 2 on study", "result": "18.4 and 14.1 and 21.6 and 24.7 and 17.4"}, {"measurement": "K mouse weights", "setting": "K mouse weights on study; day 3 on study", "result": "18.6 and 14.2 and 20.7 and 23.6 and 17"}, {"measurement": "K mouse weights", "setting": "K mouse weights on study; day 4 on study", "result": "17.5 and 14.2 and 20.1 and 23.27 and 17.7"}, {"measurement": "K mouse weights", "setting": "K mouse weights on study; day 5 on study", "result": "17.5 and 13.63 and 19.8 and 22.7 and 16.5"}, {"measurement": "KC mouse weights", "setting": "[6]; day 1 on study", "result": "33 and 30.5 and 30.7 and 33.5 and 35.8"}, {"measurement": "KC mouse weights", "setting": "[6]; day 2 on study", "result": "32.2 and 28.1 and 27.8 and 33.5 and 34.5"}, {"measurement": "KC mouse weights", "setting": "[6]; day 3 on study", "result": "29.9 and 24.84 and 32 and 26.86"}, {"measurement": "KC mouse weights", "setting": "[6]; day 4 on study", "result": "28.8 and 23.6 and 30.5"}, {"measurement": "KC mouse weights", "setting": "[6]; day 5 on study", "result": "28.5 and 30.2"}, {"measurement": "binding by MST", "setting": "NRAS^wt", "result": "detected binding"}, {"measurement": "viability at 5 µM", "setting": "[7]", "result": "20 to 40", "unit": "%"}, {"measurement": "percent of infiltrative human CD45+ cells in spleen", "setting": "[8]; day 8", "result": "reduction"}, {"measurement": "spleen cellularity (hematoxylin and eosin)", "setting": "[8]; day 8", "result": "decreased cellularity"}, {"measurement": "spleen size", "setting": "[8]; day 8", "result": "decrease in size"}, {"measurement": "tumor burden (luciferase imaging)", "setting": "[8]; days 0, 1, 4, 5, 7, 8, imaged after 4 and 8 days", "result": "decrease in tumor burden"}, {"measurement": "tumor growth", "setting": "MDA-MB-231 xenograft", "result": "inhibition of tumor growth"}, {"measurement": "stability in liver microsomes", "setting": "[9]", "result": "relatively stable"}, {"measurement": "binding by MST", "setting": "HRAS^wt", "result": "detected binding"}, {"measurement": "pERK and pAKT abundance", "setting": "[10]", "result": "somewhat decreased"}, {"measurement": "EGF-induced pAKT and pERK abundance", "setting": "[10]; 10 ng/mL EGF 15 min", "result": "suppressed to a degree"}, {"measurement": "IC50", "setting": "[11]", "result": 3.8, "unit": "µM"}, {"measurement": "cleaved caspase-3 in tumor", "setting": "[12]", "result": "modest increase"}, {"measurement": "pAKT (S473) and pERK1/2 in tumor", "setting": "[12]; 30 mg/kg IP once daily", "result": "decrease"}, {"measurement": "binding affinity to I36N mutant", "setting": "KRAS^G12D I36N", "result": "reduced binding affinity"}, {"measurement": "WT mouse weights", "setting": "wild-type mice; day 1 on study", "result": "21.36 and 20.39 and 22.08 and 23.6 and 25"}, {"measurement": "WT mouse weights", "setting": "wild-type mice; day 2 on study", "result": "20 and 18.8 and 20.6 and 22.7 and 23.38"}, {"measurement": "WT mouse weights", "setting": "wild-type mice; day 3 on study", "result": "20 and 18.4 and 20.1 and 21.87 and 22.16"}, {"measurement": "WT mouse weights", "setting": "wild-type mice; day 4 on study", "result": "20.77 and 17.4 and 19 and 21.08 and 23"}, {"measurement": "WT mouse weights", "setting": "wild-type mice; day 5 on study", "result": "20.78 and 17.27 and 18.6 and 21.4 and 22.18"}, {"measurement": "binding by MST", "setting": "RRAS2", "result": "weak binding"}]}
